Experimental data reported in PubChem BioAssay.
Records with an inconclusive call do not appear. Active and inactive are the calls of the source.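 Rule for the calls, unless noted: active = viability increase at or above a cutoff of the median across tested compounds plus 3 SD (cut at about 8.5% in these data, passing the limit was not always enough); inconclusive = some gains above the cutoff, reason not given; inactive = the rest.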

Experiments:
[1] = OD615 S. cerevisiae growth inhibition, permissive medium, pilot counter-assay, permissive growth control for S. cerevisiae lifespan shortening project (AID 705;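 active = growth inhibition above 25% in both replicates, a cutoff set 3 SD above the mean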); conditions: OD615, 24 h, at 10 µM, hits give high values
How it was run: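 assay system = Saccharomyces cerevisiae strain carrying genetically modified DeaD replicative-lifespan system | technique = absorbance (optical density) at 615 nm | buffer or medium = permissive raffinose/galactose medium | timing = cells pre-grown 4 h, then 24 h compound exposure, 30 °C humidified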

[2] = Restrictive medium S. cerevisiae growth inhibition, OD615, pilot screen of yeast lifespan reduction project, restrictive growth control (AID 706;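 active = growth inhibition above a set limit, 3 SD over mean compound inhibition, in both replicates, cut at about 43% in these data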;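 note: modified DeaD lifespan yeast strain shifted to restrictive glucose medium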); conditions: OD615, 48 h, at 10 µM, hits give high values
How it was run: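 System: modified S. cerevisiae. Buffer or medium: CSMM-D glucose medium. Incubation: 4 h pre-growth plus 48 h compound exposure, 30 °C. Detection: absorbance (optical density) measured at 615 nm.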

[3] = viability gain of MRP-1-high H69AR cells under doxorubicin, pilot screen, MRP-1 activator project, CellTiter-Glo, duplicate (AID 807); conditions: H69AR viability with doxorubicin, CellTiter-Glo luminescence; at 10 µM; hits give high values;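 note: compound pretreatment 18-22 h then 72 h combined with doxorubicin; 0% = doxorubicin alone and 100% = vehicle without doxorubicin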
[4] = growth suppression of beta-catenin knockout HCT116, pilot screen, human colon tumor cells (AID 823;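 active = cell viability at or below a set limit in both duplicate runs, the limit being the all-compound median minus 4 SD, cut at about 23% in these data, passing the limit was not always enough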;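 note: 0% = wells killed by 20 µM Hyamine and 100% = untreated DMSO cell wells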); conditions: CellTiter-Glo, 60 h, at 10 µM, hits give low values
[5] = growth suppression of PTEN-deleted HCT116, pilot screen, cell-based, HCT116 clonal line, CellTiter-Glo (AID 824;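 active = viability at or below 27.92% in each of two runs, the all-compound median minus 4 SD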;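 note: 0% = 20 µM Hyamine control and 100% = vehicle cell control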); conditions: 60 h, at 10 µM, hits give low values
[6] = inhibitors of the yeast RAM network, pilot screen, dse1pr::URA3 reporter, 5-FOA selection (AID 869;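 active = inhibition over a set limit, the all-compound mean plus 3 SD, in both replicate runs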;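 note: 0% = DMSO wells with no growth and 100% = 10 µM 1-NA-PP1 with full growth; RAM network block rescues cells from 5-FOA so hits raise OD615 growth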); conditions: S. cerevisiae dse1pr::URA3 5-FOA growth, OD615, 2 d; at 10 µM; hits give high values; strain carries analog-sensitive mutant Cbk1 kinase
[7] = RAM signaling pathway blockade in yeast – S. cerevisiae, Pdr1DBD-CYC8 efflux-inhibited sensitized strain, primary screen (AID 1298;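 active = RAM network inhibition above 8.4% in each of two replicates, 3 SD over the compound average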;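 note: 0% = DMSO untreated cells without growth and 100% = 10 µM 1-NA-PP1 full growth; higher means more yeast growth rescued from 5-FOA killing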); conditions: S. cerevisiae cbk1-as DSE1-URA3 strain, 5-FOA growth OD615, 2 d; at 50 µM; hits give high values

CCC(CC)C(=O)NCCc1cc2ccc(C)c(C)c2[nH]c1=O
inactive: growth inhibition [1] -14.2% | growth inhibition [2] -21.4% | viability increase [3] -1.66% | viability [4] 103% | viability [5] 96.6% | inhibition [6] 1.66% | RAM network inhibition [7] 2.56%

O=C(c1csc2c1CCCC2)N1CCCCC1
inactive: growth inhibition [1] 12.4% | growth inhibition [2] 8.33% | viability increase [3] -1.17% | viability [4] 99.2% | viability [5] 102% | inhibition [6] -0.145% | RAM network inhibition [7] 1.12%

O=C(O)C1C2C=CC(C2)C1C(=O)OCC1CCCO1 (configuration not stated)
inactive: growth inhibition [1] -6.31% | growth inhibition [2] 1.68% | viability increase [3] -1.53% | viability [4] 98.1% | viability [5] 94.8% | inhibition [6] 0.865% | RAM network inhibition [7] 1.34%

O=C(C(Cc1ccccc1)n1cccc1)N1CCc2ccccc21 (configuration not stated)
inactive: growth inhibition [1] -16.3% | growth inhibition [2] -9.65% | viability increase [3] -3.05% | viability [4] 81.2% | viability [5] 68.2% | inhibition [6] 2.29% | RAM network inhibition [7] 3.93%

CCCCN(CC)CCNC(=O)c1cc2c(=O)n(C)c3ccccc3c2n1C
inactive: growth inhibition [1] 2.65% | growth inhibition [2] -6.07% | viability increase [3] -5.86% | viability [4] 49% | viability [5] 48.6% | inhibition [6] 0.8% | RAM network inhibition [7] 0.41%

COc1ccc(C(=O)CCC(=O)N2CCN(c3ccc(N4CCOCC4)nn3)CC2)cc1
inactive: growth inhibition [1] 4.94% | growth inhibition [2] -0.495% | viability increase [3] -2.69% | viability [4] 102% | viability [5] 93.8% | inhibition [6] 1.65% | RAM network inhibition [7] 2.53%

O=C(CSc1nnc2scc(-c3ccccc3)n12)c1ccc2c(c1)OCCO2
inactive: growth inhibition [1] 1.86% | growth inhibition [2] 0.4% | viability increase [3] -2.27% | viability [4] 99.5% | viability [5] 93.1% | inhibition [6] 3.66% | RAM network inhibition [7] 7.73%

Cc1nc(CNS(=O)(=O)c2ccc3ccccc3c2)cs1
inactive: growth inhibition [1] -0.84% | growth inhibition [2] 3.39% | viability increase [3] -1.37% | viability [4] 97.8% | viability [5] 87.9% | inhibition [6] 2.13% | RAM network inhibition [7] 0%

Cc1cc(=O)[nH]c(Cc2ccc(OC(C)C)cc2)n1
inactive: growth inhibition [1] -6.43% | growth inhibition [2] -15.4% | viability increase [3] -1.17% | viability [4] 98.4% | viability [5] 93.2% | inhibition [6] 1.98% | RAM network inhibition [7] 5.82%

CCCCOc1ccc(CN2CCC(O)CC2)cc1
inactive: growth inhibition [1] -18.6% | growth inhibition [2] -6.13% | viability increase [3] -0.47% | viability [4] 90.9% | viability [5] 100% | inhibition [6] 1.06% | RAM network inhibition [7] 2.2%

O=C(C(Cc1ccccc1)n1cccc1)N1CCN(C2CCCCC2)CC1 (configuration not stated)
inactive: growth inhibition [1] -10.9% | growth inhibition [2] -3.01% | viability increase [3] -3.47% | viability [4] 81.8% | viability [5] 88.7% | inhibition [6] 1.42% | RAM network inhibition [7] 8.24%

Cn1c(Cn2c(=O)sc3ccccc32)nnc1SCC(=O)NCCc1ccccc1
inactive: growth inhibition [1] -10% | growth inhibition [2] -16.2% | viability increase [3] -0.09% | viability [4] 100% | viability [5] 105% | inhibition [6] 2.5% | RAM network inhibition [7] 3.42%

O=C1OC(Nc2nc3ccccc3s2)c2ccccc21 (configuration not stated)
inactive: growth inhibition [1] -2.46% | growth inhibition [2] 6.6% | viability increase [3] 0.26% | viability [4] 101% | viability [5] 101% | inhibition [6] 0.67% | RAM network inhibition [7] 0.48%

O=c1c2ccccc2c2ccccc2c(=O)n1CC1CCCO1 (configuration not stated)
inactive: growth inhibition [1] 2.77% | growth inhibition [2] 0.685% | viability increase [3] -2.2% | viability [4] 101% | viability [5] 89.6% | inhibition [6] 0.305% | RAM network inhibition [7] 12.7%

CCCn1c(C2CC(=O)N(c3cc(OC)ccc3OC)C2)nc2ccccc21 (configuration not stated)
inactive: growth inhibition [1] -6.39% | growth inhibition [2] -14.7% | viability increase [3] -2.88% | viability [4] 98.4% | viability [5] 94.8% | inhibition [6] 1.6% | RAM network inhibition [7] 5%

COc1ccc(-n2c(Cc3cccn3C)nnc2SCC(=O)N2CCOCC2)cc1
inactive: growth inhibition [1] 3.14% | growth inhibition [2] 10.2% | viability increase [3] -1.11% | viability [4] 103% | viability [5] 96% | inhibition [6] 1.11% | RAM network inhibition [7] 0.98%

Cc1ccc(S(=O)(=O)N(C)CCCC(=O)Nc2ccncc2)cc1
inactive: growth inhibition [1] -2.16% | growth inhibition [2] -6.8% | viability increase [3] -0.64% | viability [4] 79.4% | viability [5] 79% | inhibition [6] 0.13% | RAM network inhibition [7] 1.94%

O=C(Nc1ccc(N2CCN(C(=O)c3ccccc3)CC2)c(Cl)c1)c1ccco1
inactive: growth inhibition [1] 4.29% | growth inhibition [2] 14.1% | viability increase [3] -3.69% | viability [4] 67% | viability [5] 75.9% | inhibition [6] 3.31% | RAM network inhibition [7] 5.57%

CCOC(=O)CC1C(=O)NCCN1Cc1cccc(C(F)(F)F)c1 (configuration not stated)
inactive: growth inhibition [1] -4.03% | growth inhibition [2] -3.95% | viability increase [3] -1.61% | viability [4] 97.4% | viability [5] 86% | inhibition [6] 1.66% | RAM network inhibition [7] -0.14%

COC(=O)c1c(S(N)(=O)=O)c2ccccc2n1C
inactive: growth inhibition [1] -2.33% | growth inhibition [2] 2.71% | viability increase [3] -1.28% | viability [4] 100% | viability [5] 102% | inhibition [6] 1.06% | RAM network inhibition [7] 4.32%

COc1ccc2cc(CCNC(=O)C3CCCC3)c(=O)[nH]c2c1
inactive: growth inhibition [1] -6.89% | growth inhibition [2] -9.8% | viability increase [3] -0.27% | viability [4] 109% | viability [5] 98.5% | inhibition [6] 1.08% | RAM network inhibition [7] 0.21%

C=CCn1c(SCCN2CCCCC2)nc2c1c(=O)[nH]c(=O)n2C
inactive: growth inhibition [1] -3.65% | growth inhibition [2] 6.96% | viability increase [3] -1.07% | viability [4] 109% | viability [5] 99.8% | inhibition [6] 1.17% | RAM network inhibition [7] 1.65%

COc1cccc(CN2C(=O)CCC2(C)C(=O)NC2CCCCC2)c1 (configuration not stated)
inactive: growth inhibition [1] -6.64% | growth inhibition [2] 1.03% | viability increase [3] 0.54% | viability [4] 107% | viability [5] 100% | inhibition [6] -0.375% | RAM network inhibition [7] 0.22%

COc1ccccc1NC=C1C(=O)OC(C)(C)OC1=O
inactive: growth inhibition [1] -17.5% | growth inhibition [2] -7.71% | viability increase [3] -2.6% | viability [4] 91% | viability [5] 101% | inhibition [6] 0.955% | RAM network inhibition [7] 2.48%

Cc1cccc(-n2ncc3c(Nc4ccc(F)cc4)ncnc32)c1
inactive: growth inhibition [1] -11.3% | growth inhibition [2] -5.18% | viability increase [3] 2.21% | viability [4] 106% | viability [5] 95.4% | inhibition [6] 3.18% | RAM network inhibition [7] 1.56%

CC1CCc2c(sc3nc(SCc4nc(-c5ccccc5)no4)n(C)c(=O)c23)C1 (configuration not stated)
inactive: growth inhibition [1] -3.38% | growth inhibition [2] -5.98% | viability increase [3] 1.25% | viability [4] 94% | viability [5] 89% | inhibition [6] 2.21% | RAM network inhibition [7] 2.32%

NC(=O)NC1CCCc2c1[nH]c1ccc(Cl)cc21 (configuration not stated)
inactive: growth inhibition [1] 1.64% | growth inhibition [2] 3.78% | viability increase [3] 0.04% | viability [4] 89.9% | viability [5] 87.3% | inhibition [6] 1.15% | RAM network inhibition [7] 0.26%

CCOC(=O)CN1CC23C=CC(O2)C(C(=O)N2CCN(c4ccc(F)cc4)CC2)C3C1=O (configuration not stated)
inactive: growth inhibition [1] 7.71% | growth inhibition [2] 5.64% | viability increase [3] -2.12% | viability [4] 86.7% | viability [5] 93.2% | inhibition [6] 1.45% | RAM network inhibition [7] -0.56%

COC(=O)C1=C(C)N2C(=O)CSC2=NC1c1ccc2c(c1)OCO2 (configuration not stated)
active: growth inhibition [2] 53.2%
inactive: growth inhibition [1] 5.86% | viability increase [3] 0.55% | viability [4] 93.3% | viability [5] 98.8% | inhibition [6] 0.03% | RAM network inhibition [7] 0.78%

Cc1nc(SCC(=O)NCc2ccco2)c2oc3ccccc3c2n1
inactive: growth inhibition [1] -0.535% | growth inhibition [2] 1.3% | viability increase [3] -2.69% | viability [4] 95.2% | viability [5] 94% | inhibition [6] 0.86% | RAM network inhibition [7] 2.53%

COc1ccc(-c2nnc(NC(=O)C(C)C)o2)cc1
inactive: growth inhibition [1] 2.56% | growth inhibition [2] 6.86% | viability increase [3] -1.77% | viability [4] 103% | viability [5] 102% | inhibition [6] 1.23% | RAM network inhibition [7] 4.26%

C=CCNc1nc2c(c(=O)n(C)c(=O)n2C)n1Cc1ccc(F)cc1
inactive: growth inhibition [1] -0.85% | growth inhibition [2] -2.67% | viability increase [3] -2.03% | viability [4] 63.3% | viability [5] 66.9% | inhibition [6] 0.835% | RAM network inhibition [7] 2.3%

O=C1NCCCC1C(=O)N1CCN(C(c2ccccc2)c2ccccc2)CC1 (configuration not stated)
inactive: growth inhibition [1] 6.11% | growth inhibition [2] 11.2% | viability increase [3] 1% | viability [4] 98.5% | viability [5] 94.3% | inhibition [6] 0.65% | RAM network inhibition [7] 7.67%

COc1cc(NC(=O)C2CCCN2C(=O)C2CCC(C)CC2)cc(OC)c1OC (configuration not stated)
inactive: growth inhibition [1] -6.57% | growth inhibition [2] -3.52% | viability increase [3] -1.44% | viability [4] 96.3% | viability [5] 93.2% | inhibition [6] 2.65% | RAM network inhibition [7] 1.46%

Cc1cc(N2CCC(N(C)C3CCCC3)CC2)nc2cc(O)ccc12
inactive: growth inhibition [1] -8.33% | growth inhibition [2] -9.98% | viability increase [3] -7.96% | viability [4] 53.9% | viability [5] 53.7% | inhibition [6] 2.4% | RAM network inhibition [7] 2.21%

O=C(COC(=O)c1ccc(S(=O)(=O)N2CCOCC2)cc1)NC1CCCCCC1
inactive: growth inhibition [1] -5.28% | growth inhibition [2] -3.04% | viability increase [3] 0.74% | viability [4] 101% | viability [5] 105% | inhibition [6] 1.42% | RAM network inhibition [7] 3.1%
